Screening results deposited in PubChem BioAssay by The Scripps Research Institute Molecular Screening Center.
HCV core dimer = HCV core protein dimerization inhibition; TR-FRET GST/Flag-core106 dimerization, 1536-well; AID 1899; inhibition, % at 5 µM; hit rate 0.33% among 300,000;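 active = inhibition above the mean of all tested compounds plus 3 SD, set per screening campaign, cut at about 45% in these data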
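assay system = GST-tagged and Flag-tagged HCV core protein residues 1-106 | controls = unlabelled core106 and no-GST-core106 wells | incubation = compound-protein-antibody incubation 4 h at 22.5 °C | probe or stimulus = Eu donor and XL665 acceptor anti-tag antibodies | read-out = % inhibition based on acceptor/donor emission ratio | signal = TR-FRET 671 and 617 nm emission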
TAAR1 antag = human TAAR1 antagonism; inhibition, % at 3 µM; hit rate 1.5% among 360,000; Q96RJ0; AID 624466; CHO RD-HGA16 TAAR1, Fluo-8 calcium fluorescence, antagonist;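 active = inhibition above a per-plate cutoff, the mean inhibition of test compounds on that plate plus 3 SD, cut at about 49% in these data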;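 also: 0% = DMSO plus EC80 beta-PEA response and 100% = DMSO alone without agonist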
Target sequence (Q96RJ0 whole entry, looked up): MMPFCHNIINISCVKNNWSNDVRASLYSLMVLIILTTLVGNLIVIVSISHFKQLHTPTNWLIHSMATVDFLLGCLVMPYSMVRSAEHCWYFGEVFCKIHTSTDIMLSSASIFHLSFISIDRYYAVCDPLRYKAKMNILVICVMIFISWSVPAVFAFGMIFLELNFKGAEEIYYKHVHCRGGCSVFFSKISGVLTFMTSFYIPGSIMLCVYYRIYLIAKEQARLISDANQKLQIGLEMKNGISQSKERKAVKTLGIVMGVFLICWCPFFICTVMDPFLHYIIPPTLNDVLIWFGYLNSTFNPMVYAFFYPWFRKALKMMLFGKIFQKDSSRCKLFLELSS
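Assay system: RD-HGA16 CHO cells with stable hTAAR1 and Gα16 / Reagent: EC80 β-phenethylamine stimulus / Doses: 3 µM, single point / Timing: dye loading 75 min at 37 °C, then 30 min room temperature / Measured by: Fluo-8 intracellular calcium dye fluorescence, real-time kinetic reads / Controls: vehicle wells and EC80 agonist wells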
NS3 helicase inh = inhibitors of Hepatitis C virus NS3 helicase; NS3 helicase DNA unwinding, Cy5 molecular beacon fluorescence; inhibition, % at 10.9 µM; hit rate 0.56% among 290,000;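 active = inhibition above the mean of all tested compounds plus 3 SD, set per campaign, cut at about 35% in these data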;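 also: 0% = DMSO wells and 100% = thioflavine S control wells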
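Assay system – hepatitis C virus NS3 helicase domain fragment enzyme · Buffer or medium – MOPS pH 6.5, MgCl2, DTT, Tween20, BSA · Reagent – Cy5/quencher beacon DNA duplex and ATP to start · Compound – single 10.9 µM dose · Timing – 1 h at 25 °C · Technique – Cy5 beacon fluorescence read at start and 1 h · Measure – % inhibition of unwinding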
TAAR1 agonist = human TAAR1 agonism; hit rate 0.99% among 360,000; activation, % at 3 µM; Q96RJ0; CHO RD-HGA16 TAAR1, Fluo-8 calcium fluorescence; vehicle wells 0%, saturating PEA agonist 100%;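 active = activation above the mean activation of all test compounds in the run plus 3 SD, cut at about 38% in these data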
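test system = CHO RD-HGA16 cells carrying human TAAR1 plus Gα16 | schedule = 17-24 h seeding, 75 min 37 °C dye, 30 min RT | compound dosing = 3 µM single concentration | control set = DMSO and PEA EC100 | replicates = n 1 | signal = Fluo-8 fluorescence, 5 s baseline then 140 s kinetic read | measure = percent activation vs PEA EC100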
rCAG RNA binder = binds r(CAG) RNA repeats; inhibition, % at 3 µM; r(CAG) RNA repeat, TO-PRO-1 dye displacement fluorescence; hit rate 1.3% among 370,000;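 active = inhibition above the plate cutoff, the mean of all test compounds on that plate plus 3 SD, cut at about 35% in these data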;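 also: 0% = DMSO alone and 100% = 100 µM mitoxantrone as full dye displacement; higher means more dye released from RNA so lower well fluorescence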
NS3 helicase cf = confirmation of Hepatitis C virus NS3 helicase inhibitors | shares compounds with NS3 helicase inh | NS3 helicase DNA unwinding, Cy5 molecular beacon fluorescence | inhibition, % at 10.9 µM | hit rate 31% among 1,600 | AID 1943;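 active = inhibition above the mean of all tested compounds plus 3 SD, cutoff set per campaign, cut at about 36% in these data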
FID counter trip = displaces DNA intercalator in HCV helicase counter-screen. shares compounds with NS3 helicase inh. DNA fluorescent intercalator displacement, fluorescence. inhibition, % at 7.9 µM. hit rate 4% among 1,600. AID 1945; in the data active = inhibition above about 37%;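 also: 0% = vehicle and 100% = reference compound; higher means more displacement of ethidium bromide from the DNA hairpin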
An asterisk follows results filed as active; i = inactive; x = not tested or not shown. This is a sample that favours compounds with a hit; in the whole collection about 3.7% have one here.

SMILES	HCV core dimer	TAAR1 antag	NS3 helicase inh	TAAR1 agonist	rCAG RNA binder	NS3 helicase cf	FID counter trip
CCOC(=O)c1cc(-c2ccc(/C=C3/C(=O)NC(=O)C(C#N)=C3C)o2)ccc1Cl	25.5	-4.5	49.6*	10.1	14.4	71.2*	75.1*
C=CCn1c(=O)n(C(=O)OCC)c2cc(Br)ccc21	-0.4	-13.0	2.7	0.6	-9.8	x	x
Cc1cc(NC(=O)c2ccc([N+](=O)[O-])cc2Cl)ccc1NC(=O)c1ccco1	-4.1	8.1	36.5*	-0.2	0.3	-7.8	14.4
COc1ccc(/C=N/NC(=O)c2cccc(NC(=O)c3ccccc3Cl)c2)cc1	-13.2	15.6	61.0*	7.6	8.6	8.0	-35.7
Cc1ccc(C)c(-c2nnc(NC(=O)Cc3ccc(F)cc3)o2)c1	-13.2	x	42.3*	x	x	-12.8	0.9
O=C(c1cc(-c2ccco2)nc2ccccc12)N1CCN(Cc2ccccc2)CC1	x	8.0	x	2.0	12.9	x	x
C/C(C=NNC(=O)c1cc(-c2ccc(Cl)cc2)n[nH]1)=C\c1ccccc1	x	x	x	x	12.0	x	x
COc1ccc(CSc2nnc(SCC(=O)Nc3ccc(S(N)(=O)=O)cc3)s2)cc1	x	x	x	x	14.2	x	x
CC1CCCCN1C(=O)Cn1cc(C(=O)c2ccco2)c2ccccc21 (stereo not drawn)	1.2	11.3	38.3*	15.8	2.5	-8.2	-23.5
COC(=O)[C@]1(CNC(=O)C(F)(F)F)CC(=O)N(C)[C@@H]1c1ccccc1	x	x	x	x	0.7	x	x
NN1C(=O)/C(=C\c2ccco2)SC1=S	-2.4	-16.5	38.5*	0.3	24.8	-12.1	-1.2
CC(=C\c1ccco1)/C=C1/SC(=S)N(CC(=O)O)C1=O	-2.0	0.1	44.8*	1.3	14.8	3.1	-1.0
Fc1cccc(Cl)c1C1Nc2cccc3cccc(c23)N1	9.2	-9.7	45.4*	-0.4	25.7	-19.8	31.2
O=C(Nc1ccccc1N1CCCC1)c1cccc(-c2cc3ccccc3oc2=O)c1	37.2	30.4	42.0*	1.1	5.2	-5.6	-31.2
Cc1cc(OCc2nnc(SC(C)C(=O)O)n2-c2ccccc2)ccc1Cl (stereo not drawn)	-1.5	-25.1	53.2*	3.2	22.0	39.7*	-27.1
CCOC(=O)C(CC)(CCC(=O)OC)c1csc(Nc2ccccc2O)n1 (stereo not drawn)	1.3	x	39.6*	x	x	3.6	-23.4
COc1ccccc1-c1nnc(NC(=O)c2ccc(S(=O)(=O)N3CCCC3)cc2)o1	-15.9	3.3	53.3*	1.3	11.6	0.7	-19.1
COc1cc(/C=C/[N+](=O)[O-])ccc1OCc1cccc(C(=O)O)c1	x	x	36.0*	x	x	68.7*	-13.7
O=C(Nc1cccc(Br)c1)OC1CC2CC1[C@H]1CCCCN1[C@H]2Cc1ccccc1 (stereo partly drawn)	x	x	x	x	5.8	x	x
CCCCNC(=S)Nc1cccc(S(=O)(=O)NC2=NCCC2)c1	-10.2	-15.6	x	1.3	0.1	x	x
CC(Sc1nc(N)cc(=O)[nH]1)C(=O)Nc1sc2c(c1C#N)CCCC2 (stereo not drawn)	4.2	10.2	5.0	9.3	14.9	x	x
CCOC(=O)N1CCN(Cc2nc3c(c(=O)n(C)c(=O)n3C)n2Cc2ccccc2C)CC1	-1.3	0.1	60.8*	3.9	-5.7	-14.6	-43.6
CSc1ccc(NC(=O)Nc2ccc(C(=O)NCC(=O)O)cc2)cc1	x	4.5	24.7	12.5	9.7	-26.9	5.0
C[C@]1(C2CCCC2)Cc2cc(OCC(=O)O)c(Cl)c(Cl)c2C1=O	14.6	-0.4	x	0.0	8.2	x	x
CCc1nnc(NC(=O)c2csc3c2CCC(C)C3)s1 (stereo not drawn)	-0.6	x	1.9	x	x	x	x
SMILES	HCV core dimer	TAAR1 antag	NS3 helicase inh	TAAR1 agonist	rCAG RNA binder	NS3 helicase cf	FID counter trip
O=C(Cn1c(=O)n(Cc2ccco2)c(=O)c2c3c(sc21)CCCC3)Nc1ccccc1	47.9*	-9.6	47.2*	2.1	14.1	5.3	7.3
O=C(Nc1ccccc1C(=O)NC(Cc1c[nH]c2ccccc12)C(=O)O)c1ccccc1 (stereo not drawn)	-0.5	-15.5	39.7*	-0.4	33.3	42.3*	-36.0
c1ccc(C[C@H]2CNCCN2CC2CCCCC2)cc1	-15.3	4.5	x	8.8	9.6	x	x
CC(=NCc1ccccc1)C1=C(O)COC1=O	-2.3	-2.1	-6.3	0.5	-4.5	x	x
Cc1cccc(CC(C)NC(=O)c2cc(COc3ccc(C)c(C)c3)on2)n1 (stereo not drawn)	-10.6	-19.6	-7.3	2.9	-5.9	x	x
COC(=O)C1=C(C)N(C)C(=NCC2CC2)NC1c1ccc(Cl)cc1 (stereo not drawn)	x	-6.2	x	0.2	5.6	x	x
CC(=O)Nc1ccc(NC(=O)CSC2=NS(=O)(=O)c3cc(Cl)ccc3N2)cc1	0.3	-5.7	x	0.0	22.3	x	x
COc1ccc(-n2c(SCC(=O)Nc3cccc4ccccc34)nnc2-c2ccco2)cc1	x	x	x	x	5.6	x	x
COCCCNC(=O)CCc1nc(-c2ccccc2Cl)no1	-13.0	-11.4	-2.4	0.2	1.8	x	x
CC(=O)Nc1cccc(NC(=O)/C=C/c2ccc(S(=O)(=O)N3CCOCC3)cc2)c1	x	2.0	x	1.6	2.4	x	x
CC1(C)Oc2cc(N)c([N+](=O)[O-])cc2O1	-11.8	-1.4	53.6*	4.6	2.5	-12.9	3.9
CCOc1ccccc1-c1c2cc(O)c(=O)cc-2oc2cc(O)c(O)cc12	x	x	52.3*	x	x	93.8*	i
O=C(O)CN1C(=O)/C(=C/c2ccc(N3CCCCC3)o2)SC1=S	-15.5	-8.3	61.2*	-0.1	24.9	27.4	-0.4
CCOC(=O)c1c(N2C(=O)Nc3ccccc3N2O)sc2c1CCCCC2	16.1	-7.0	46.6*	2.1	26.9	74.5*	-13.2
O=C(c1cc(Br)cc(Br)c1)N1CCC(Oc2cccnc2)CC1	x	x	x	x	2.4	x	x
CC(=O)CC[C@@H]1CC[C@]2(CCCN(C(=O)c3ccc4ccccc4n3)C2)O1	x	x	x	x	0.5	x	x
COc1ccccc1C1C2=C(CCCC2=O)N(CC(=O)O)C2=C1C(=O)CCC2	-3.8	0.5	41.4*	0.1	1.2	-9.8	13.6
COc1ccc(NC(=O)CSc2nnc(-c3ccco3)c(-c3ccco3)n2)cc1OC	25.9	21.3	29.9	-3.5	12.6	x	x
CCCCc1c(-c2ccccc2OC)ncn1Cc1ccccc1Cl	x	23.2	x	3.7	-1.0	x	x
CC(C)NC(=O)OC[C@H]1O[C@H](C#Cc2ccc(C(C)(C)C)cc2)C=C[C@H]1O	x	-21.8	x	-0.7	0.9	x	x
Cc1cccc(NC(=O)CC2Nc3cccc4cccc(c34)NC2=O)c1 (stereo not drawn)	-13.7	18.4	45.2*	12.4	10.5	-25.9	13.9
